Active and inactive are the calls of the source.
Legend:
Proteus mirabilis = assay: Antibacterial activity against Proteus mirabilis ATCC 29906 assessed as growth inhibition at 1 to 600 ug/mL after 18 hrs by broth microdilution method; assay type: functional
Escherichia coli = assay: Antibacterial activity against Escherichia coli NCTC 8192 assessed as growth inhibition at 1 to 600 ug/mL after 18 hrs by broth microdilution method; assay type: functional, organism-based
Proteus vulgaris = assay: Antibacterial activity against Proteus vulgaris ATCC 49990 assessed as growth inhibition at 1 to 600 ug/mL after 18 hrs by broth microdilution method; assay type: functional, organism-based
Pseudomonas aeruginosa = assay: Antibacterial activity against Pseudomonas aeruginosa NCTC 6249 assessed as growth inhibition at 1 to 600 ug/mL after 18 hrs by broth microdilution method; assay type: functional, organism-based
Enterococcus faecalis = assay: Antibacterial activity against Enterococcus faecalis ATCC 29212 assessed as growth inhibition at 1 to 600 ug/mL after 18 hrs by broth microdilution method; assay type: functional, organism-based
Staphylococcus aureus [1] = assay: Antibacterial activity against Staphylococcus aureus ATCC 29213 assessed as growth inhibition at 1 to 600 ug/mL after 18 hrs by broth microdilution method; assay type: functional, organism-based
How it was run: (§1)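 Frozen stocks (-80 °C, tryptic soy broth with 15% glycerol); S. aureus subcultured on blood agar and identified by catalase, coagulase and clumping factor. Inoculum at 0.5 McFarland. DMSO-dissolved compounds 1–600 µg/mL in Mueller–Hinton broth, 37 °C 18 h, OD600 read with and without compound. MIC = lowest concentration preventing growth; triplicates, per CLSI.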

Candida albicans = assay: Antifungal activity against Candida albicans ATCC 10231 assessed as growth inhibition at 1 to 600 ug/mL after 18 hrs by broth microdilution method; assay type: functional, organism-based
[2] = tested on: Staphylococcus epidermidis; assay: Antibacterial activity against Staphylococcus epidermidis ATCC 12228 assessed as growth inhibition at 1 to 600 ug/mL after 18 hrs by broth microdilution method; assay type: functional, organism-based
Staphylococcus aureus [3] = assay: Antibacterial activity against Staphylococcus aureus ATCC 6538 assessed as growth inhibition at 1 to 600 ug/mL after 18 hrs by broth microdilution method; assay type: functional, organism-based; how it was run: as §1

Measured: Activity

C/C(=N\NC(=O)c1c(C)n(Cc2ccccc2)c[n+]1[O-])c1ccccc1
inactive: all assays above

COc1ccc(/C=N/NC(=O)c2c(C)n(Cc3ccccc3)c[n+]2[O-])cc1
inactive: all assays above

Cc1c(C(=O)N/N=C/c2ccc(N(C)C)cc2)[n+]([O-])cn1Cc1ccccc1
inactive: all assays above

Cc1c(C(=O)N/N=C/c2ccc([N+](=O)[O-])cc2)[n+]([O-])cn1Cc1ccccc1
inactive: all assays above

Cc1c(C(=O)N/N=C/c2ccccc2)[n+]([O-])cn1Cc1ccccc1
inactive: all assays above

From ChEMBL document CHEMBL2384936, “Synthesis and evaluation of antimicrobial activity of hydrazones derived from 3-oxido-1H-imidazole-4-carbohydrazides” (Eur J Med Chem, 2013)
